Drawing on the RNAGym collection of RNA variant scans (doi:10.1126/science.aae0568), this text covers yeast fitness for 75 variants.

The chains are these.
B1: tRNA (parent)
chain: GUUCCGUUGGCGUAAUGGUAACGCGUCUCCCUCCUAAGGAGAAGACUGCGGGUUCGAGUCCCGUACGGAACG

Fewer inactive variants are shown than the library holds.

Variants of B1 are the subject of the data set. In words: yeast fitness relative to wild type (ratio to wild type); higher = fitter; tRNA-Arg(CCU), competitive growth, 37 C, YPD. The gist of the method:
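Variants of the tRNA-Arg(CCU) gene were chemically synthesised with a 3% per-site mutation rate across 69 sites and placed at the native genomic locus in Saccharomyces cerevisiae. Six parallel replicates of the pooled strains were competed in YPD at 37°C for 24 hours, and gene amplicons from the start and end populations were read by 100-nucleotide paired-end sequencing. Darwinian fitness relative to wild type was derived from changes in genotype frequencies. Genotypes required ≥ 100 starting reads, and estimates < 0.5 were set to 0.5.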
Regarding GUUCCGUCGGCGUAAUGGUAAAGCGUCUCCCUCCUAAGGAGAAGACUGCGGGAUCGAGUCCCGUACGGAACG, the yeast fitness is no more than 0.5.
As for GUUCCGUCGGCGUAAUGGUAACGAGUCUCCCUCCUAAGGAGAAGAGUGCGGGUUCGAGUCCCAUACGGAACG, the yeast fitness stood at 0.597.
In the case of GUUCCGUCGGCGUAAUGGUAAUGCGUCUCCCUCCUAAGGAGAAGACUGCGGGUUCGAGUCCCGUACGGAACG, the yeast fitness stood at 0.768.
Then GUUCCGUCGGCGUAAUGGUAAAGCGUCUCCCUCCUAAGGAGAAGACUGCGGGUUCGAGUCCCGUACGGAACG, with 0.932; and GUUCCGUCGGCGUAAUGGUAAUGCGUCUCCCUCCUAAGGAGAAGACUGCGGGAUCGAGUCCCGUACGGAACG, with no more than 0.5.
For the variant GUUCCGUCGGCGUAAUGGUAAGGCGUCUCCCUCCUAAGGAGAAGACCGCGGGGUCGAGUCCCGUACGGAACG, the yeast fitness was no more than 0.5.
Take GUUCCGUCGGCGUAAUGGUAACGCGUCUCCCUCCUAAGGAGAAGACUGCGGGUUCGGGUCCCGUAUGGAACG: the yeast fitness was found to be 0.704.
In the case of GUUCCGUCGGCGUAAUGGUAACGCGUCUCCCUCCUAAGGAGAAGACUGCGGGUUCGGGUCCCGUACGGAACG, the yeast fitness came out at 0.856.
As for GUUCCGUCGGCGUAAUGGUAACGCGUCUCCCUCCUAAGGAGAAGACUGCGGGUUCGUGUCCCGUACGGAACG, the yeast fitness stood at 0.788.
Then GUUCCGUCGGCGUAAUGGUAACGCGUCUCCCUCCUAAGGAGAAGACUGCGGGUUCGCGUCCCGUACGGAACG, with 0.599; and GUUCCGUCGGCGUAAUGGUAAGGCGUCUCCCUCCUAAGGAGAAGACUGCGGGUACGAGACUCGUACGGAACG, with no more than 0.5; and GUUCCGUCGGCGUAAUGGUAACGCGUCUACCUCCUAGGGAGAAGACUGCGGGUUCGAGUCCCGUACGGAACG, with 0.616.
In the case of GUUCCGUCGGCGUAAUGGUAACGCGUCUCCCUCCUAAGGAGAAGACUGCGGGUUCGAGUCCCGUACGGACCG, the yeast fitness stood at 0.922.
For GUUCCGUCGGUGUAAUGGUAGCGCGUCUCCCUCCUAAGGAGAAGACUGCGGGUUCGAGUCCCGUACGGAACG the value was 0.7.
Take GUUCCGUCGGCGUAAUGGUAACGCGUCUACCUCCUAAGGAGAAGACUGCGGGUUCGAGUCCCGUACGGAACG: the yeast fitness is 0.664.
For GUUCCGUCGGCGUAAUGGUAACGCGUCUCCCUCCUAAGGAGAAGACUGCGGGUUCGAGUCCCGUUCGGCACG, the yeast fitness is 0.615.
GUUCCGUCGGCGUAAUGGUAACGCGUUUCCAUCCUAAGGAGAAGACUGCGGGUUCGAGUCCCGUACGGAACG: the yeast fitness is 0.56.
Take GUUCCGUCGGUGUAACGGUAACGCGUCUCCCUCCUAAGGAGAAGAUUGAGGGUUCGAGUCCCGUACGGAACG: the yeast fitness amounted to 0.573.
Then GUUCCGUCGGCGUAAUGGUAACGCGUUUCCCUCCUAAGGGGAAAACUGCGGGUUCGAGUCCAGUACGGAACG, with no more than 0.5; and GUUCCGUCGGCGUAAUGGUAACGCGUCUCCCUCCUAAGGAGAAGUCUGCGGGUUCGAGCCCCGUACGGAACG, with 0.57.
With GUUCCGUCGGCGUAAUGGUAACGUGACUCCCUCCUAAGGAGAAGACUGCGGGUUCGAGUCCCGUACGGAACG, the yeast fitness is 0.607.
Consider GUUCCGUCGGCGUAAUGGUAACGUGUCUCCCUCCUAAGGAGAAGUCUGCGGGUUCGAGUCCCGUACGGAACG, for which the yeast fitness came to 0.608.
In the case of GUUCCGUCGGCGUAAUGGUAACGCGUCUACCUCCUAAGGAGAAGACUGCGGGUUCGAGUCCCGUCGGGAACG, the yeast fitness was no more than 0.5.
Take GUUCCGUCGGUGUAAUGGUAACGCGUAUCGCUCCUAAGGAGAAGAUAGCGGGUUCGAGUCCCGUACGGAACG: the yeast fitness worked out at 0.603.
As to GUUCCGUCGGCGUAAUGGUAACGCGUCUCCCUCCUAAGGAGAAGUCUGUGGGUUCGAGUCCCGUACGGAACG, the yeast fitness was 0.714.
For the variant GUUCCGUCGGCGUAAUGGUAACGUGUCUCCCUCCUAAGGAGCAGACUGCUGGUUCGAGUCCCGUACGGAACG, the yeast fitness was 0.674.
Regarding GUUCCGUCGGCGUAAUGGUAACGCGUAUCCCUCCUAAGGGGAAGAGUGCGGGUUCGAGUCCGGUACGGAACG, the yeast fitness is no more than 0.5.
Regarding GUUCCGUCGGCGUAAUGGUAACGCGUCUCCCUCCUAAGGAGAAGUCUGCGGGUUCGAGUCCCGUUCGGAACG, the yeast fitness turned out to be 0.709.
Regarding GUUCCGUCGGCGUAAUGGUAACGCGUUGCCCUGCUGAGGAGAAGACUGCGGGUUCGAGUCCCGUACGGAACG, the yeast fitness was no more than 0.5.
Turning to GUUCCGUCGGCGUAAUGGUAACGCGUUUCCCUCCUAAGGAGAAGACUGCGGGUUCGAGUCCUGUACGGAACG, the yeast fitness turned out to be 0.736.
For GUUCCGUCGGAGUAAUGGUAACGCGUCUCACUCCUAAGGAGAAGACUGCGGGUUCGAGUCCCGUACGGAACG, the yeast fitness was no more than 0.5.
For GUUCCGUCGGCGUAAUGGUAACGCGUCUCCCUCCUAAGGAGAAGACUGCGGGUUCGUGUCUCGUACGGAACG the value was 0.536; for GUUCCGUCGGCGUAAUGGUAAUGCGUCUCUCUUCUAAGGAGAAGCCUGCGGGUUCGAGUCCCGUACGGAACG, no more than 0.5.
With GUUCCGUCGGGGUAAUGGUAACGCGUCUCCCUCCUAAGGAGAAGACUGCGGGUUCGAUUCCCGUACGGAACG, the yeast fitness is no more than 0.5.
Then GUUCCGUCGGAGUAAUGGUAACGCGUCUCCCUCCUAAGGAGAAGACUGCGGGUUCGAGUCCCGUAGGGAACG, with no more than 0.5.
Consider GUUCCGUCGGCGUAAUGGUAAUGCGUCUCCCUCCUAAGGAGAAGACUGCGGGUUCGAGUCCCGUACGGCACG, for which the yeast fitness turned out to be 0.505.
On to GUUCCGUCGGCGUAAUGGUAACGGGUCUCCCUCCUAAGGAGAAGACUGCGGGUUAGAGUCCCGUACGGAACG, for which the yeast fitness was no more than 0.5.
For GUUCCGUCGGCGUAAUGGUAAUGCGUCUCCUUCCUAAGGAGAAGACUGCGGGUUCGAGUACCGUACGGAACG the value was no more than 0.5; for GUUCCGUCGGGGUAAUGGUAACGCGUCUCCCUCCUAAGGAGAAGAUUGCGGGUUCGAGUCCCGUACGGAACG, no more than 0.5.
For GUUCCGUCGGCGUAAUGGUAAGGCGUCUCCCUCCUAAGGAGAAGACUGCGGGUUGGAGUCCCGUACGGAACG the value was no more than 0.5; for GUUCCGUCGGCGUAAUGGUAAUGCGUCUCCCUCAUAAGGAGAAGACUGCGGGUUCGAGUCCCGUACGGAACG, 0.952.
As to GUUCCGUCGGAGUAAUGCUAACGCGUGUCCCUCCUAAGGAGAAGACUGCGGGUUCGAGUCCCGUACGGAACG, the yeast fitness was no more than 0.5.
Regarding GUUCCGUCGGUGUAAUCGUAACGCGUCUCCAUCCUAAGGAGAAGACUGCGGGUUCGAGUCCCGUCCGGAACG, the yeast fitness is no more than 0.5.
Turning to GUUCCGUCGGCGUAAUGGUAACGCGUUUCCCUCCUAAGGAGUAGACUGCGGGUUCGAGUCCCGUACGGAACG, the yeast fitness came to 0.552.
Take GUUCCGUCGGGGUAAUGGUAACGCGUCUCCCUCCUAAGGAGAAGACUGCGGGUUCGAGUCCCAUAGGGAACG: the yeast fitness was no more than 0.5.
On to GUUCCGUCGGCGUAAUGGUAAGGCGUCUCCCUCCUAAGGAGAAGACUGUGGGUUCGAGUCCCGCACGGAACG, for which the yeast fitness was 0.679.
Turning to GUUCCGUCGGCGUAAUGGUAACGCGUGUACCUCCUAAGGAGAAGACUGCGGGUUCGAGUCCCGUACGGAGCG, the yeast fitness was no more than 0.5.
GUUCCGUCGGAGUAAUGGUUACGCGUCUCCCUCCUAAGGAGAAGACUGCGGGUUCGAGUCCCGUAUGGAACG: the yeast fitness was no more than 0.5.
Consider GUUCCGUCGGCGUAAUGGUAACGCGUUUCCAUCCUAAGGAGAAGACUGCGGGUUAAAGUCCCGUGCGGAACG, for which the yeast fitness is no more than 0.5.
Take GUUCCGUCGGCGUAAUGGUAACGCGUCUCCCUCCUAAGGAGAAGACUGCGGGUUCGAGUCCCGUACGGUACG: the yeast fitness was determined as 0.933.
For the variant GUUCCGUCGGCGUAAUGGUAACGCGUCUCCCUCCUAAGGAGAAGACUGCGGGUUCGAGUCCCGUACGGCACG, the yeast fitness was 0.991.
For the variant GUUCCGUCGGCGUAAUGGUAACGCGUCUCCCUCCUAAGGAGAAGACUGCGGGUUCGAGUCCCGUCCGGAACG, the yeast fitness came to 0.964.
For GUUCCGUCGGCGUAAUGGUAACGCGUCUCCCUCCUAAGGAGAAGACUGCGGGUUCGAGUCCCGUGCGGAACG, the yeast fitness stood at 0.929.
In the case of GUUCCGUCGGUGUAAUGGUAACGCGUCUCCCUCCUAAGGAGAAGAUUGAGGGUUCGAGUCCCGUACGGAACG, the yeast fitness is no more than 0.5.
GUUCCGUCGGCGUAAUGGUAACGCGUUUCCCACCUAAGGAGAAGACUGCGGGUUCGAGUCCCGUAUCGAACG: the yeast fitness is no more than 0.5.
For the variant GUUCCGUCGGCGUAAUGGUAACGCGUAUCCCUCCUAAGGAGCAGACUGCGGGUUCGAGUCCCGUACGGAACG, the yeast fitness turned out to be 0.532.
Then GUUCCGUCGGCGUAAUGGUAAUGCGUCUUCCUCCUAAGGAGAAGACUGCGGGUUCGAGUCCCGUACGGAACG, with no more than 0.5; and GUUCCGUCGGCGUAAUGGUAACGCGUUUCCCUCCUAAGGAGAAGACUGCGGGUUCGAGUCCCGUACGGAACG, with 0.792.
In the case of GUUCCGUCGGCGUAAUGGUAACGCGUAUCCCUCCUAAGGAGAAGACUGCGGGUUCGAGUCCCGUACGGAACG, the yeast fitness came out at 0.791.
For GUUCCGUCGGCGUAAUGGUAACGCGUGUCCCUCCUAAGGAGAAGACUGCGGGUUCGAGUCCCGUACGGAACG, the yeast fitness was found to be 0.647.
Consider GUUCCGUCGGUGUAAUGGUAACGCGUCUCCCUCCUAAGGAGAAGACUGCGGGUUCGAGUCCCGUACGGAACG, for which the yeast fitness was 1.02.
Then GUUCCGUCGGGGUAAUGGUAACGCGUCUCCCUCCUAAGGAGAAGACUGCGGGUUCGAGUCCCGUACGGAACG, with 0.686; and GUUCCGUCGGAGUAAUGGUAACGCGUCUCCCUCCUAAGGAGAAGACUGCGGGUUCGAGUCCCGUACGGAACG, with 0.698.
Consider GUUCCGUCGGCGUAAUGGUAACGGGUCUACCUCCUAAGGAGAUGACUGCGGGUUCGAGUCCCGUACGCAACG, for which the yeast fitness is no more than 0.5.
With GUUCCGUCGGUGUAAUGGUAACGCGUCUCCCUCGUAAGGAGAAGACUGCGGGUUCGAGUCCCGUACGGAACG, the yeast fitness was no more than 0.5.
For GUUCCGUCGGCGUAAUGGUAACGCGUUUCCCUCGUAAGGAGAAGACUGCGGGUUCGAGUCCCGUACGGAACG the value was no more than 0.5; for GUUCCGUCGGCGUAAUGGUAAUGCGUUUCCCUCCUAAGGAGAAGACUGCGGGUUCGACUCCCGUACGGAACG, no more than 0.5.
Then GUUCCGUCGGCGUAAUGGUAACGAGUCUCCCUCCUAAGGAGAAGACUGCGGGUUCGAGUCCCGUACGGAACG, with 0.616; and GUUCCGUCGGCGUAAUGGUAAGGCGUUUCCCUCCUAAGGAGAAGACUGUGGGUUCGAGUCCCGCACGGAACG, with no more than 0.5.
GUUCCGUCGGCGUAAUGGUAACGCGUUUCCAUCCUAAGGAGAAGACUGCGGGUUAAAGUCCCGUACGGAACG: the yeast fitness amounted to 0.579.
As for GUUCCGUCGGCGUAAUGGUAACGCGUCUCCCUCCUAAGGAGAAGGCUGCGGGUUCGAGUCCCGUACGGAACG, the yeast fitness came out at 0.906.
As to GUUCCGUCGGCGUAAUGGUAAAGCGUCUCCCUCCUCAGGAGAAGACUGCGGGUUCGAGUCCCAUACCGAACG, the yeast fitness is no more than 0.5.
In the case of GUUCCGUCGGCGUAAUGGUAAAGCGUCUCCCUCCUAAGGAGAAGACUGCGGGUUCGAGUCCCGAACGCAACG, the yeast fitness was no more than 0.5.
For the variant GUUCCGUCGGCGUAAUGGUAACGCGUGUCCCUCCUAAGCAGAAGACUGCGGGUUCGAGUCCCGUACGGAACG, the yeast fitness is no more than 0.5.
Regarding GUUCCGUCGGCGUAAUGGUAAUGCGUCUCCCUCCUAAGGAGAAGACUGCGGGUUCGACUCCCGUACGGAACG, the yeast fitness was no more than 0.5.
